Each block holds one compound with its values, some of them ahead of it.
How the values were obtained:
[1] = Inhibition of Sprague-Dawley rat brain FTase by continuous fluorescence assay
Outline: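 Enzyme source: cytosolic fraction (100 000g supernatant) of brains from male Sprague–Dawley rats aged 9–10 weeks, kept at -80 °C. Reaction: 50 mM Tris-HCl pH 7.5, 5 mM MgCl2, 10 μM ZnCl2, 5 mM DTT, 0.01% n-dodecyl-β-D-maltoside, 5.4 mg/mL cytosolic protein, 1.3 μM dansyl-CVIM, 25 μM FPP. Run at 25 °C, fluorescence (ex 340/em 505 nm) recorded 10 min. IC50 obtained by fitting ΔF/Δt versus inhibitor concentration.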

[2] = Inhibition of Sprague-Dawley rat brain GGTI by continuous fluorescence assay
Outline: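 GGT-I source: rat brain cytosol (male Sprague–Dawley, 100 000g supernatant). Buffer: 50 mM Tris-HCl pH 7.5, 5 mM MgCl2, 10 μM ZnCl2, 5 mM DTT, 0.01% dodecyl maltoside, 5.4 mg/mL protein, 4 μM dansyl-GCVLL, 10 μM GGPP. Incubated at 25 °C; fluorescence followed for 10 min at ex 340/em 505 nm. IC50 taken from sigmoid fit of rate against inhibitor concentration.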

[3] = system: L1210; assay: Growth inhibition of mouse L1210 cells by MTT assay after 72 hrs; format: functional, cell-based; conditions: L1210, 72 h
Outline: (§1)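 Cells (H-Ras-transformed NIH3T3 fibroblasts; K-Ras-transformed DLD-1 colon adenocarcinoma; L-1210 leukaemia) grown in RPMI + 10% fetal calf serum. Seeded and allowed to grow 24 h, then exposed to a range of inhibitor concentrations for 72 h, 1% DMSO final. Growth read by colorimetric MTT assay; EC50 derived.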

[4] = system: DLD-1; assay: Growth inhibition of human DLD1 cells by MTT assay after 72 hrs; format: functional, cell-based; conditions: DLD-1, 72 h; outline: as §1
[5] = system: NIH3T3; assay: Growth inhibition of H-Ras transformed […] cells by MTT assay after 72 hrs; format: functional, cell-based; conditions: Mus musculus, NIH3T3, 72 h; outline: as §1

Compound: COC(=O)[C@H](CCSC)N(C(=O)c1ccccc1)C1CCN(Cc2cncn2Cc2ccccc2)CC1
- IC50 [1]: 397 nM

Compound: COC(=O)[C@H](CCSC)N(C(=O)c1ccccc1)C1CCN(Cc2cncn2Cc2ccc(C(F)(F)F)cc2)CC1
- IC50 [1]: 43.9 nM

Compound: COC(=O)[C@H](CCSC)N(C(=O)c1ccccc1)C1CCN(Cc2cncn2Cc2ccc(OC)cc2)CC1
- IC50 [1]: 575 nM

Compound: CC(C)C[C@H](NC(=O)c1ccc(NC(=O)[C@@H](N)CS)cc1-c1ccccc1)C(=O)O
- IC50 [2]: 12.4 nM
- IC50 [1]: 56.2 nM

Compound: N#Cc1ccc(Cn2cncc2CN2CCC(N(C(=O)c3ccccc3)[C@@H](Cc3ccccc3)C(=O)O)CC2)cc1
- IC50 [2]: > 2000 nM
- IC50 [1]: 54.1 nM

Compound: COC(=O)[C@H](CCSC)N(C(=O)c1ccccc1)C1CCN(Cc2cncn2Cc2ccc(C)cc2)CC1
- IC50 [1]: 600 nM

Compound: CSCC[C@H](NC(=O)c1ccc(NC(=O)[C@@H](N)CS)cc1)C(=O)O
- IC50 [2]: > 100 nM
- IC50 [1]: 72 nM

The next compounds have a lower IC50 [1] than those just listed; values first:

- IC50 [2]: > 5000 nM
- IC50 [1]: 34 nM
Compound: CSCC[C@H](NC(=O)[C@H](Cc1ccccc1)NC[C@@H](NC[C@@H](N)CS)C(C)C)C(=O)O

- IC50 [2]: > 2000 nM
- IC50 [1]: 32.7 nM
Compound: CCC(C)[C@@H](C(=O)OC)N(C(=O)c1ccccc1)C1CCN(Cc2cncn2Cc2ccc(C#N)cc2)CC1 (stereo partly specified)

- IC50 [2]: > 100 nM
- EC50 [3]: > 10000 nM
- IC50 [1]: 22.8 nM
- EC50 [4]: 18100 nM
Compound: COC(=O)[C@H](CCSC)N(C(=O)c1ccccc1)C1CCN(C(=O)C(N)CS)CC1 (stereo partly specified)

- IC50 [2]: > 2000 nM
- IC50 [1]: 22 nM
Compound: COC(=O)[C@H](Cc1ccccc1)N(C(=O)c1ccccc1)C1CCN(Cc2cncn2Cc2ccc(C#N)cc2)CC1

- IC50 [2]: > 2000 nM
- IC50 [1]: 10 nM
Compound: CSCC[C@@H](C(=O)O)N(C(=O)c1ccccc1)C1CCN(Cc2cncn2Cc2ccc(C#N)cc2)CC1

- IC50 [2]: > 2000 nM
- EC50 [3]: 20 nM
- IC50 [1]: 4.6 nM
- EC50 [4]: 9200 nM
Compound: COC(=O)[C@H](CCSC)N(C(=O)c1ccccc1)C1CCN(Cc2cncn2Cc2ccc(C#N)cc2)CC1
- EC50 [5]: 1330 nM

- IC50 [2]: > 2000 nM
- EC50 [3]: > 5000 nM
- IC50 [1]: 2.35 nM
- EC50 [4]: 12900 nM
Compound: COC(=O)[C@H](CCSC)N(Cc1ccccc1)C1CCN(Cc2cncn2Cc2ccc(C#N)cc2)CC1

Source: ChEMBL document CHEMBL1149307, “Potent and selective farnesyl transferase inhibitors” (J Med Chem, 2004)
